Screening results as filed in PubChem.
This is a sample that favours compounds with a hit; in the whole collection about 1.2% have one here.
CHO-K1 Ca PAM – counter-screen for M1 PAMs: effect in parental CHO-K1 cells | activation, % at 3 µM | ATP EC20, Fluo-8 calcium fluorescence; 0% at ATP EC20, 100% at ATP max | 360,000 compounds, 0.02% hits;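 active means activation above the run cutoff, the mean activation of all test compounds plus 3 SD, cut at about 40% in these data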;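 further: peak over basal fluorescence ratio in a 140 s read after ATP addition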
zfTRPN1 agonist – activates the zebrafish TRPN1 channel; HEK293 zebrafish TRPN1-YFP, Fluo-8 calcium fluorescence; 100% = response to 87 µM carbachol; activation, % at 3 µM; 220,000 compounds, 0.18% hits; AID 1424;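 active means activation above its plate's cutoff, the mean activation of test wells on that plate plus 3 SD, cut at about 19% in these data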;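 further: 0% = DMSO alone and 100% = 87 µM carbachol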
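Material – zebrafish TRPN1-YFP in HEK293 cells · Doses – 3 µM single point · Schedule – dye 1 h 37 °C plus 30 min RT · Signal – Fluo-8 calcium fluorescence, excitation 470-495 nm, emission 515-575 nm · Read-out – % activation versus carbachol response · Control set – carbachol high, DMSO low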
M1 ag parental – counter-screen for M1 agonists: effect in parental CHO-K1 cells; Fluo-8 calcium fluorescence; scaled to maximal ATP response, vehicle zero; activation, % at 3 µM; 360,000 compounds, 0.48% hits; AID 602248; in the data active means activation above about 15%;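 further: untransfected CHO-K1 host cells lacking M1 receptor as counterscreen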
TRPML3 agonist – activates the human TRPML3 channel. Q8TDD5. AID 1448. HEK293 TRPML3-YFP, Fluo-8 calcium fluorescence; 100% = the carbachol control signal. activation, % at 3 µM. 220,000 compounds, 0.29% hits;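 active means activation above its plate's cutoff, the mean activation of the plate's test wells plus 3 SD, cut at about 12% in these data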;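 further: 0% = DMSO only wells and 100% = carbachol wells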
Target sequence (Q8TDD5 whole entry, looked up): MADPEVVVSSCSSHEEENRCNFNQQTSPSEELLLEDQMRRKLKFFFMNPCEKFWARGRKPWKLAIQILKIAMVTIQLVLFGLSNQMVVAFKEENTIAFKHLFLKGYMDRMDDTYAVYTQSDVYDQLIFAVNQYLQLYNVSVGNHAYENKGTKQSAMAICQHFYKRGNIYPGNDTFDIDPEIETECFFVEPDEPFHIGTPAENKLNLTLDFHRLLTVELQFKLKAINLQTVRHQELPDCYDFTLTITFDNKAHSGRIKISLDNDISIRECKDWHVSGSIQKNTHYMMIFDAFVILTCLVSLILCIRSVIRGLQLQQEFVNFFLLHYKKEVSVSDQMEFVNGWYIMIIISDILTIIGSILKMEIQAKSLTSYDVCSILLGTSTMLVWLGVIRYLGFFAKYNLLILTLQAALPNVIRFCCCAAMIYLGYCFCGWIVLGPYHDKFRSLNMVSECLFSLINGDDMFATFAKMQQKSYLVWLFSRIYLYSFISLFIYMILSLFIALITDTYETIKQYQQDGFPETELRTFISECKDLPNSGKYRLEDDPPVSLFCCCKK
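system = HEK293 cells stably carrying human TRPML3-YFP | doses = one concentration, 3 µM nominal, 0.3% DMSO | timing = dye loading 1 h 37 °C then 30 min ambient, 125 s read | detection = Fluo-8 calcium dye fluorescence, ex 470-495, em 515-575 nm | benchmarks = high control carbachol 87 µM, low control DMSO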
CHO-K1 Ca antag – counter-screen for M1 antagonists: effect in parental CHO-K1 cells; ATP-induced calcium, Fluo-8 fluorescence; inhibition, % at 3 µM; 360,000 compounds, 0.6% hits; AID 602250;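 active means inhibition above a per-plate cutoff, the plate's mean sample inhibition plus 3 SD, cut at about 24% in these data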;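 further: 0% = DMSO plus EC80 ATP and 100% = DMSO alone without ATP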
Active calls of the source: *; x = no result given.

SMILES | CHO-K1 Ca PAM | zfTRPN1 agonist | M1 ag parental | TRPML3 agonist | CHO-K1 Ca antag
COc1ccc(OC)c(N(CC(=O)N2CCCC2)S(=O)(=O)c2ccc(C)cc2)c1 | -3 | x | 1 | x | -8
Cc1ccc(NC(=O)Nc2ccccc2)cc1[N+](=O)[O-] | -4 | 16 | 13 | 8 | 7
C[C@H]1Cn2cnc(C(=O)Nc3cccc(Cl)c3)c2C(=O)N1 | 22 | x | 1 | x | -8
CN(c1ccc(OCC(=O)OCC(=O)Nc2ccc(F)cc2)cc1)S(=O)(=O)c1ccc(Cl)cc1 | 6 | -1 | 11 | 0 | 4
Cc1ccc2nc(-c3ccc(C#N)cc3)c(Cc3ccccc3C(F)(F)F)n2c1 | 15 | x | 1 | x | -19
CCn1c(COc2cccc(C)c2C)nnc1SCC(=O)Nc1cc(C)on1 | 7 | 1 | 18* | 1 | 2
COc1ccc(NC(=O)/C(C#N)=C/c2ccc(Br)o2)cc1 | 7 | 1 | 0 | 0 | -10
CCOC(=O)N1CCC(NC(=O)C2CCCN(Cc3nc(-c4ccc(CC)cc4)oc3C)C2)CC1 (centres undefined) | 1 | x | 7 | x | 24*
Cc1cccc(CN2[C@H](CO)C=CS2(=O)=O)c1 | 20 | x | 0 | x | -2
CNC(=O)/C(C#N)=C\c1cc(C)n(-c2ccc(N3CCOCC3)cc2)c1C | -15 | 0 | 3 | 0 | 31*
CCCCOc1ccc(/C=N/NC(=S)Nc2cc(C)ccc2C)cc1 | -5 | 0 | 2 | 1 | 28*
CCOC(=O)N1CCC(NC(=O)c2cc(C(=O)Nc3ccc(OCC)cc3)ccc2CO)CC1 | 10 | 1 | 0 | -1 | -9
CN(C)c1nc(Nc2ccc(Cl)cc2)nc(OCC#N)n1 | -10 | 0 | 1 | 0 | 27*
COc1ccc(C(=O)NCC(c2ccco2)N2CCc3ccccc32)c(OC)c1 (centres undefined) | 48* | x | 0 | x | -20
CCCn1nnc(NC(=S)NC(=O)/C=C/c2ccc(Cl)cc2)n1 | 4 | -2 | 4 | 0 | -5
COc1ccccc1Oc1ccc2c(c1)C(=O)N(c1cccc(O)c1)C2=O | 12 | 2 | 6 | 0 | -3
O=C(NCc1ccc(Cl)c(Cl)c1)c1cc(C2CCCCN2C(=O)c2ccccn2)on1 (centres undefined) | -14 | x | 0 | x | 20
O=C(CN1CCCCCC1)N1c2ccccc2Sc2ccccc21 | 14 | 1 | 16* | 0 | -4
O=S(=O)(c1ccc(Cl)cc1)N1CCN(S(=O)(=O)N2CCCCCC2)CC1 | 2 | 1 | 4 | 1 | 5
CN1CCC(N2CCN(C3CN(C4CCCC4)S(=O)(=O)C3)CC2)CC1 (centres undefined) | 6 | x | 0 | x | 0
COc1ccc(-c2n(CC(=O)OC3CC(C)CCC3C(C)C)c3ccccc3[n+]2C)cc1 (centres undefined) | -4 | -1 | 6 | 0 | 24*
O=S(=O)(c1ccccc1)C1CON(Cc2ccccc2)C1c1ccccc1 (centres undefined) | -17 | -1 | 3 | 1 | 36*
Nn1c(SCC(=O)N2CCCC2)nnc1-c1cccs1 | -11 | x | 0 | x | 27*
Cc1ccc(C(=O)N/C(=C/c2cccnc2)C(=O)N2CCCCCC2)cc1 | 9 | x | 0 | x | 47*
c1ccc(COc2ncnc3c2ncn3CCCNCC(c2ccccc2)c2ccccc2)cc1 | 20 | x | 4 | x | -1
SMILES | CHO-K1 Ca PAM | zfTRPN1 agonist | M1 ag parental | TRPML3 agonist | CHO-K1 Ca antag
O=C(NC(NC(=S)Nc1ccccc1Cl)C(Cl)(Cl)Cl)c1cccc(Cl)c1 (centres undefined) | -1 | 11 | 14 | 4 | 24*
Cc1cccc(NC(=O)CSc2nnc(CCC(=O)Nc3ccc(C)c(Cl)c3)n2C)c1 | -9 | 0 | 0 | 0 | -8
COc1cc(/C=C(\C#N)C(=O)c2c[nH]c3ccccc23)cc(OC)c1O | 7 | 11 | 19* | 3 | 14
CCCc1ccc(C(C)NC(=S)NCc2ccc(F)cc2)cc1 (centres undefined) | -10 | x | 17* | x | 16
CCOC(=O)N(C)c1c(CC)nc2c(OCc3ccc(Cl)cc3)cccn12 | 9 | x | 0 | x | -6
COc1ccc(NS(=O)(=O)c2ccc(C(=O)NCC3(N4CCOCC4)CCCCC3)cc2)cc1 | 17 | x | 15* | x | -12
O=C(CCCSc1nc2ccccc2[nH]1)NCc1ccc(Cl)cc1 | 7 | -1 | 3 | -1 | 2
C=CCn1c(COc2ccccc2)nnc1SCc1ccc(C#N)cc1 | -3 | 1 | 1 | 1 | 0
NC(=O)c1ccsc1NC(=O)COC(=O)Cc1c[nH]c2ccccc12 | -18 | x | 13 | x | 20
O=C(COC(=O)c1ccc(F)cc1F)NCCNC(=O)COC(=O)c1ccc(F)cc1F | 10 | x | 1 | x | -6
Nc1c(C(=O)O)cnc2c(-c3ccc(Cl)cc3)cnn12 | 6 | 0 | 0 | 0 | -4
COc1ccccc1NC(=O)COC(=O)Cn1c(C)csc1=O | 11 | x | 1 | x | -10
CC(=O)c1ccc(NC(=S)NCCc2ccc(S(N)(=O)=O)cc2)cc1 | 3 | 0 | 3 | 1 | -21
COc1ccc(N=Nc2nc3ccc(Br)cc3n2C)cc1 | -4 | 39* | 18* | 30* | 6
Cc1cc(C)c(NC(=O)c2ccc3c(c2)C(=O)N(Cc2cccnc2)C3=O)c(C)c1 | 12 | x | 2 | x | -8
CCN(c1cccc(C)c1)S(=O)(=O)c1ccc2c3c(cccc13)C(=O)N2 | -8 | -2 | 1 | -1 | 28*
CCCCn1nnnc1C(c1ccccc1)N1CCCN(Cc2ccc(F)cc2)CC1 (centres undefined) | -5 | x | 0 | x | -11
COc1cccc(CN(C)C(=O)c2cc(COc3ccc(-n4cncn4)cc3)on2)c1 | -20 | x | 16* | x | -3
Cc1ccc(C(C(=O)NCc2ccc(F)cc2)N(CCCO)C(=O)C2COc3ccccc3O2)o1 (centres undefined) | -6 | 1 | 19* | 0 | 18
CC(=O)c1sc(N/N=C\c2cccc(Br)c2)nc1C | 17 | -1 | 17* | 0 | 6
CCc1ccc([C@@H]2CC(=O)[C@@H]3CN(S(=O)(=O)c4ccc(Cl)cc4)[C@H](c4ccc(C)cc4)C[C@@H]3N2S(=O)(=O)c2ccc(C)cc2)cc1 | 9 | x | 1 | x | 12
O=C(O)c1cc(Cl)ccc1-c1ccc(/C=C/c2cc(C(F)(F)F)[nH]c(=O)n2)o1 | -21 | 29* | 26* | 13* | 15
Cc1ccc(-c2c(C(=O)N/N=C/c3cccs3)nnn2-c2nonc2N)cc1 | 24 | x | 13 | x | -15
NC(=O)c1ccsc1NC(=O)COC(=O)Cc1ccccc1[N+](=O)[O-] | -17 | x | 9 | x | 31*
O=C1NC(=S)S/C1=C\c1cc(Cl)cc(Cl)c1O | 0 | x | 37* | x | 14
COc1ccc2c(COC(=O)c3cccc(S(=O)(=O)NCC(C)C)c3)cc(=O)oc2c1 | -12 | x | 17* | x | 20
Cc1ccc2[nH]cc(C(=O)CN3CCN(c4ccccc4F)CC3)c2c1 | 7 | 1 | 16* | 1 | -6
